In BindingDB's records for doi:10.1021/acs.jmedchem.9b01065 (Colorado State University, 2019):

What was measured:
[1] = target: T1, DNA topoisomerase 2-alpha (Homo sapiens, UniProt P11388); test: Inhibition of topoisomerase 2alpha in human SW620 organoids transfected with VimPro-GFP reporter assessed as reversion of epithelial-mesenchymal transition by measuring reduction in vimentin expression after 72 hrs by Hoechst 33342 staining based GFP reporter gene assay
Outline: (§1)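 SW620 cells stably carrying VimPro-GFP or EcadPro-mCherry (puromycin selected) grown as organoids and dosed 72 h. Stained with 16 μM Hoechst 33342 for 1 h and imaged as 15 z-layers, 26.5 μm apart. Nuclei segmented and GFP- or mCherry-positive cells counted above background thresholds. Percent positive cells normalised to DMSO.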

[2] = target: T1, DNA topoisomerase 2-alpha; test: Inhibition of topoisomerase 2alpha in human SW620 organoids transfected with EcadPro-RFP reporter assessed as reversion of epithelial-mesenchymal transition by measuring increase in E-cadherin expression after 72 hrs by Hoechst 33342 staining based mCherryRFP reporter gene assay; outline: as §1

T1 sequence (P11388 whole entry): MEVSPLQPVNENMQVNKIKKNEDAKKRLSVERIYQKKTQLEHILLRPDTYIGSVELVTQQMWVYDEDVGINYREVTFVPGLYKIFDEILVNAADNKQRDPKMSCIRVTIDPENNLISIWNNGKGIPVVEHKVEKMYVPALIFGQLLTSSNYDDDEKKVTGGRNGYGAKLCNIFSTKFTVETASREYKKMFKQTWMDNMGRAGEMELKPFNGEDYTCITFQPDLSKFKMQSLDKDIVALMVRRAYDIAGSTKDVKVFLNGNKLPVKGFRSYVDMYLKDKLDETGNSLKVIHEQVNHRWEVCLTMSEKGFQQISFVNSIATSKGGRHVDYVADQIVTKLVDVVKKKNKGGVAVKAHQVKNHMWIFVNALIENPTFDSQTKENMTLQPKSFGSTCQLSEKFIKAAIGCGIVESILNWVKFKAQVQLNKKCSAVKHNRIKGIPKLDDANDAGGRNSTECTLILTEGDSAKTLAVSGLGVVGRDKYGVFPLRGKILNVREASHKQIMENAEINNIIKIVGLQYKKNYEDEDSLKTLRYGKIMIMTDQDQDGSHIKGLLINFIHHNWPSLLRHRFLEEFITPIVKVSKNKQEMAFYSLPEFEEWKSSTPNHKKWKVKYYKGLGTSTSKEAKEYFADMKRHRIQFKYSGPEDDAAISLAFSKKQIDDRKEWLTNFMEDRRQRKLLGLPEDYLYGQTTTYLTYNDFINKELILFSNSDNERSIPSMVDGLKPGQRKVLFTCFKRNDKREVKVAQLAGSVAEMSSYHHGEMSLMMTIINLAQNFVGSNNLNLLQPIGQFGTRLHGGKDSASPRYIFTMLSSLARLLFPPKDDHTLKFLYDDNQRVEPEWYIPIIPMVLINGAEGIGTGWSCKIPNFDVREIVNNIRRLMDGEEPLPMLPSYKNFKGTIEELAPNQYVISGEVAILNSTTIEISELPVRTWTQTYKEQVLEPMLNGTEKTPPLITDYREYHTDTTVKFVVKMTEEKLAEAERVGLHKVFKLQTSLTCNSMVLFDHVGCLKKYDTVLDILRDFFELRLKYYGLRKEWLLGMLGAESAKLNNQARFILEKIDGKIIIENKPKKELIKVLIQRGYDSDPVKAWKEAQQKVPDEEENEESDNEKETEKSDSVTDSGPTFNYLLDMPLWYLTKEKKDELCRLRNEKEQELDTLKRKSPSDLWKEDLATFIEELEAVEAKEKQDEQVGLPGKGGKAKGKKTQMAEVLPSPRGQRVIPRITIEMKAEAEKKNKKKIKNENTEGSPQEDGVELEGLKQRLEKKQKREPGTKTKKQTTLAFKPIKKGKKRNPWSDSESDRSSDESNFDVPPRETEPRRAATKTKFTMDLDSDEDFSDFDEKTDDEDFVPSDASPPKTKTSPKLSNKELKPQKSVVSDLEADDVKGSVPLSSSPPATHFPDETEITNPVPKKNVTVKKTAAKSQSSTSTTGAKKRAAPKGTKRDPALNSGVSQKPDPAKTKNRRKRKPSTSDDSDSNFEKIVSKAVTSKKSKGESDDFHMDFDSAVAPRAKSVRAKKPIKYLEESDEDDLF

| EC50 [1] [µM] | EC50 [2] [µM] | Structure (SMILES) |
| --- | --- | --- |
| 4 | 9 | COc1cc(NC(C)=O)c(O)c2nccc(-c3ccccc3NC(=O)c3ccccc3)c12 |
| 4.7 | 3.1 | CC(C)(C)C(=O)Nc1ccc2c(-c3ccccc3)ccnc2c1O |
| 1.9 | 1.2 | O=C(CCN1CCOCC1)Nc1ccc2c(-c3cc(F)ccc3O)ccnc2c1O |
| 2.4 | 3 | O=C(CCN1CCOCC1)Nc1ccc2c(-c3cc4ccccc4o3)ccnc2c1O |

The remaining lines, values behind:

| Structure (SMILES) | EC50 [1] [µM] | EC50 [2] [µM] |
| --- | --- | --- |
| CC(=O)Nc1ccc2c(-c3ccoc3)ccnc2c1O | 1.7 | 3.4 |
| CC(=O)Nc1ccc2c(-c3cc(F)ccc3O)ccnc2c1O | 1.2 | 1.6 |
| O=C(CN1CCOCC1)Nc1ccc2c(-c3cc4ccccc4o3)ccnc2c1O | 1 | 3.3 |
| CC(=O)Nc1ccc(-c2ccnc3c(O)c(NC(C)=O)ccc23)cc1 | 9.5 | 5.5 |
| CC(=O)Nc1ccc2c(-c3cccs3)ccnc2c1O | 1.2 | 1.1 |
| CC(=O)Nc1ccc2c(-c3cc4ccccc4o3)ccnc2c1O | 3.5 | 5.4 |
